From ChEMBL document CHEMBL4152234, “Aminobenzothiazole derivatives stabilize the thermolabile p53 cancer mutant Y220C and show anticancer activity in p53-Y220C cell lines” (Eur J Med Chem, 2018)
The source made the active and inactive calls. The calls are words filed in the database; no cut-off is given here.

Assays:
Format in all cases: cell-based
[1] = test system: Cellular tumor antigen p53 (Homo sapiens), P04637 [Y220C]; assay: Activation of p53 Y220C mutant in human NUGC3 cells assessed as change in TP63 mRNA level at 60 uM after 18 hrs by RT-PCR method relative to control
Outline: (§1)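 p53 signalling qPCR array covering 84 p53 pathway genes. Cells were exposed for 18 h, and compound and control wells both held 0.5% DMSO. Total RNA was extracted and purified. Fold-changes were calculated by the ΔΔCt method against the untreated sample, with β2-microglobulin (B2M) as the housekeeping gene. Each cell line was run in two independent biological replicates.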

[2] = test system: Cellular tumor antigen p53 (Homo sapiens), P04637 [Y220C]; assay: Activation of p53 Y220C mutant in human NUGC3 cells assessed as change in CDKN2A mRNA level at 60 uM after 18 hrs by RT-PCR method relative to control
Outline: (§2)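 p53 signalling qPCR array covering 84 genes. Cells were exposed for 18 h, with 0.5% DMSO in both compound and control samples. Total RNA was extracted and purified. Fold-changes were calculated by ΔΔCt using β2-microglobulin (B2M) as the housekeeping gene. Two independent biological replicates were run per cell line.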

[3] = target: T1, Cellular tumor antigen p53 (Homo sapiens, UniProt P04637); assay: Activation of p53 in human NUGC4 cells assessed as change in GADD45A mRNA level at 60 uM after 18 hrs by RT-PCR method relative to control; conditions: read-out: FC
Outline: (§3)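 p53 signaling qPCR array of 84 p53-pathway genes. Cells were treated in 6-well plates for 18 h with 0.5% DMSO in compound and control samples. Total RNA was extracted and fold-changes were obtained by the ΔΔCt method against untreated control, with β2-microglobulin (B2M) as housekeeping gene. Two independent biological replicates per cell line.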

[4] = test system: Cellular tumor antigen p53 (Homo sapiens), P04637 [Y220C]; assay: Activation of p53 Y220C mutant in human NUGC3 cells assessed as change in TP53 mRNA level at 60 uM after 18 hrs by RT-PCR method relative to control; outline: as §1
[5] = target: T1, Cellular tumor antigen p53; assay: Activation of p53 in human NUGC4 cells assessed as change in BRCA1 mRNA level at 60 uM after 18 hrs by RT-PCR method relative to control; conditions: read-out: FC; outline: as §3
[6] = target: T1, Cellular tumor antigen p53; assay: Activation of p53 in human NUGC4 cells assessed as change in CCNE1 mRNA level at 60 uM after 18 hrs by RT-PCR method relative to control; conditions: read-out: FC; outline: as §3
[7] = target: T1, Cellular tumor antigen p53; assay: Activation of p53 in human NUGC4 cells assessed as change in E2F3 mRNA level at 60 uM after 18 hrs by RT-PCR method relative to control; conditions: read-out: FC; outline: as §3
[8] = target: T1, Cellular tumor antigen p53; assay: Activation of p53 in human NUGC4 cells assessed as change in EI24 mRNA level at 60 uM after 18 hrs by RT-PCR method relative to control; conditions: read-out: FC; outline: as §3
[9] = target: T1, Cellular tumor antigen p53; assay: Activation of p53 in human NUGC4 cells assessed as change in S1AH1 mRNA level at 60 uM after 18 hrs by RT-PCR method relative to control; conditions: read-out: FC
[10] = target: T1, Cellular tumor antigen p53; assay: Activation of p53 in human NUGC4 cells assessed as change in BAI1 mRNA level at 60 uM after 18 hrs by RT-PCR method relative to control; conditions: read-out: FC; outline: as §1
[11] = test system: Cellular tumor antigen p53 (Homo sapiens), P04637 [Y220C]; assay: Activation of p53 Y220C mutant in human NUGC3 cells assessed as change in BIRC5 mRNA level at 60 uM after 18 hrs by RT-PCR method relative to control; outline: as §2
[12] = test system: Cellular tumor antigen p53 (Homo sapiens), P04637 [Y220C]; assay: Activation of p53 Y220C mutant in human NUGC3 cells assessed as change in EGFR mRNA level at 60 uM after 18 hrs by RT-PCR method relative to control; outline: as §2
[13] = target: T1, Cellular tumor antigen p53; assay: Activation of p53 in human NUGC4 cells assessed as change in GML mRNA level at 60 uM after 18 hrs by RT-PCR method relative to control; conditions: read-out: FC; outline: as §3
[14] = test system: Cellular tumor antigen p53 (Homo sapiens), P04637 [Y220C]; assay: Activation of p53 Y220C mutant in human NUGC3 cells assessed as change in KRAS mRNA level at 60 uM after 18 hrs by RT-PCR method relative to control; outline: as §1
[15] = target: T1, Cellular tumor antigen p53; assay: Activation of p53 in human NUGC4 cells assessed as change in BTG2 mRNA level at 60 uM after 18 hrs by RT-PCR method relative to control; conditions: read-out: FC; outline: as §3
[16] = target: T1, Cellular tumor antigen p53; assay: Activation of p53 in human NUGC4 cells assessed as change in BCL2 mRNA level at 60 uM after 18 hrs by RT-PCR method relative to control; conditions: read-out: FC; outline: as §1
[17] = test system: Cellular tumor antigen p53 (Homo sapiens), P04637 [Y220C]; assay: Activation of p53 Y220C mutant in human HuH7 cells assessed as increase in BBC3 mRNA level at 30 uM after 18 hrs by RT-PCR method
Outline: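 Real-time PCR. Cells were treated for 18 h, with 0.5% DMSO in both compound and control samples. Relative mRNA levels were quantified by the ΔΔCt method as fold-change against the untreated sample. Each sample was measured in triplicate, and data are given as mean ± SEM with an unpaired t-test.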

[18] = test system: Cellular tumor antigen p53 (Homo sapiens), P04637 [Y220C]; assay: Activation of p53 Y220C mutant in human NUGC3 cells assessed as change in TP53BP2 mRNA level at 60 uM after 18 hrs by RT-PCR method relative to control; outline: as §1
[19] = test system: Cellular tumor antigen p53 (Homo sapiens), P04637 [Y220C]; assay: Activation of p53 Y220C mutant in human NUGC3 cells assessed as change in ADGRB1 mRNA level at 60 uM after 18 hrs by RT-PCR method relative to control; outline: as §2
[20] = test system: Cellular tumor antigen p53 (Homo sapiens), P04637 [Y220C]; assay: Activation of p53 Y220C mutant in human NUGC3 cells assessed as change in FAS mRNA level at 60 uM after 18 hrs by RT-PCR method relative to control; outline: as §2
[21] = test system: Cellular tumor antigen p53 (Homo sapiens), P04637 [Y220C]; assay: Activation of p53 Y220C mutant in human NUGC3 cells assessed as change in MLH1 mRNA level at 60 uM after 18 hrs by RT-PCR method relative to control; outline: as §1
[22] = target: T1, Cellular tumor antigen p53; assay: Activation of p53 in human NUGC4 cells assessed as change in TP53BP2 mRNA level at 60 uM after 18 hrs by RT-PCR method relative to control; conditions: read-out: FC
[23] = target: T1, Cellular tumor antigen p53; assay: Activation of p53 in human NUGC4 cells assessed as change in JUN mRNA level at 60 uM after 18 hrs by RT-PCR method relative to control; conditions: read-out: FC; outline: as §3
[24] = test system: Cellular tumor antigen p53 (Homo sapiens), P04637 [Y220C]; assay: Activation of p53 Y220C mutant in human NUGC3 cells assessed as change in ATM mRNA level at 60 uM after 18 hrs by RT-PCR method relative to control; outline: as §2
[25] = test system: Cellular tumor antigen p53 (Homo sapiens), P04637 [Y220C]; assay: Activation of p53 Y220C mutant in human NUGC3 cells assessed as change in DNMT1 mRNA level at 60 uM after 18 hrs by RT-PCR method relative to control; outline: as §2
[26] = target: T1, Cellular tumor antigen p53; assay: Activation of p53 in human NUGC4 cells assessed as change in BIRC5 mRNA level at 60 uM after 18 hrs by RT-PCR method relative to control; conditions: read-out: FC; outline: as §1
[27] = target: T1, Cellular tumor antigen p53; assay: Activation of p53 in human NUGC4 cells assessed as change in TNF mRNA level at 60 uM after 18 hrs by RT-PCR method relative to control; conditions: read-out: FC
[28] = test system: Cellular tumor antigen p53 (Homo sapiens), P04637 [Y220C]; assay: Activation of p53 Y220C mutant in human NUGC3 cells assessed as change in CDKN1A mRNA level at 60 uM after 18 hrs by RT-PCR method relative to control; outline: as §2

CCNC(=O)c1c(O)c(I)c(-n2cccc2)c2sc(N(CC)CC)nc12
fold change (FC) [1]: 1.5
fold change (FC) [2]: 1.3
fold induction at 60 µM [3]: 1.7
fold change (FC) [4]: 0.7
fold induction at 60 µM [5]: 0.7
fold induction at 60 µM [6]: 0.5
fold induction at 60 µM [7]: 0.7
fold induction at 60 µM [8]: 0.8
fold induction at 60 µM [9]: 1.2
fold induction at 60 µM [10]: 2.9
fold change (FC) [11]: 0.6
fold change (FC) [12]: 1
fold induction at 60 µM [13]: 1.9
fold change (FC) [14]: 1.2
fold induction at 60 µM [15]: 0.6
fold induction at 60 µM [16]: 1.2
Activity [17]: Active
fold change (FC) [18]: 1.8
fold change (FC) [19]: 1.5
fold change (FC) [20]: 2.6
fold change (FC) [21]: 5.4
fold induction at 60 µM [22]: 0.9
fold induction at 60 µM [23]: 0.7
fold change (FC) [24]: 0.9
fold change (FC) [25]: 1.2
fold induction at 60 µM [26]: 0.6
fold induction at 60 µM [27]: 1.1
fold change (FC) [28]: 3.1
